Data on 19 compounds can be found in ChEMBL document CHEMBL4732025, “Assessment of the rules related to gaining activity against Gram-negative bacteria” (RSC Med Chem, 2021).

Data set [1] in a line: Inhibition of IspE in Plasmodium falciparum incubated for 30 mins by microplate reader assay. A digest of the protocol: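 P. falciparum IspE with C-terminal His6, expressed in E. coli XL1 and purified by Ni2+ chelating chromatography and then G-25 gel filtration. Coupled PK/LDH assay with 1.0 mM CDP-ME in 100 mM Tris-HCl pH 7.6 plus MgCl2, KCl, DTT, NADH, PEP, ATP, PK and LDH. Compound added from DMSO. Read photometrically at room temperature for 30 min.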

For data set [2], the system named is HepG2. In words: Cytotoxicity against human HepG2 cells at 50 uM after 72 hrs by MTT assay. Format: functional.
Data set [3] deals with T1, 4-diphosphocytidyl-2-C-methyl-D-erythritol kinase (Escherichia coli (strain K12), UniProt P62615).
T1 sequence (P62615 whole entry): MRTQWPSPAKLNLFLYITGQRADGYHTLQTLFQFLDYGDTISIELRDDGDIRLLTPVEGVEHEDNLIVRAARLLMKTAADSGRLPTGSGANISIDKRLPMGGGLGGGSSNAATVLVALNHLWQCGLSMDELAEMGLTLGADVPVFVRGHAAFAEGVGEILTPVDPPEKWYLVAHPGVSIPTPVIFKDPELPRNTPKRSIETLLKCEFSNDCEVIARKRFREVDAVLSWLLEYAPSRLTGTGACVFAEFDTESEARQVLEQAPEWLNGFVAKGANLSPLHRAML
Put plainly: Inhibition of IspE expressed in Escherichia coli incubated for 30 mins by microplate reader assay.

Data set [4] deals with Escherichia coli. In words: Antimicrobial activity against Escherichia coli harboring delta tolC mutant assessed as growth inhibition at 50 uM relative to control. The format is functional. A digest of the protocol:
(§1)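 E. coli K12 wild-type and its ΔtolC and ΔacrB efflux mutants were used. Percentage growth inhibition was taken at 100 μM, or at 25 or 50 μM where compound solubility limited the top concentration, when no MIC could be determined.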

The subject of data set [5] is Escherichia coli. Put plainly: Antimicrobial activity against Escherichia coli BL21 (DE3) assessed as growth inhibition at 50 uM relative to control. The format is functional. A digest of the protocol: (§2)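 Broth growth assay with E. coli BL21(DE3)omp8 (porin-[…]), E. coli D22 or S. aureus Newman. Percent growth inhibition was measured at 100 μM, or at a lower concentration where compound solubility limited it, whenever no MIC could be determined.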

For data set [6], the system named is Plasmodium falciparum. In words: Antiplasmodial activity against Plasmodium falciparum NF54 infected in human erythrocyte assessed as reduction in [3H]hypoxanthine incorporation incubated for 24 hrs by beta liquid scintillation counter analysis. Format: functional. The gist of the method:
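Compounds (DMSO stocks) were titrated in duplicate over a 64-fold range at 1.25% haematocrit and 0.3% parasitaemia for 48 h. [3H]hypoxanthine (0.25 μCi/well) was then added for 24 h and incorporation counted by scintillation. Results are % of untreated control, with IC50 by linear interpolation.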

Data set [7] concerns Staphylococcus aureus. In words: Antimicrobial activity against Staphylococcus aureus subsp. aureus str. Newman assessed as growth inhibition at 50 uM relative to control. The format is functional. The gist of the method:
as §2

Data set [8] can be described thus: Inhibition of PK/LDH (unknown origin). A digest of the protocol:
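Counter-screen of the auxiliary enzymes: 1 mM ADP, 2 mM PEP, 1 mM NADH, PK and LDH (0.05 U/mL each), 10 mM MgCl2, 200 mM KCl, 10 mM DTT in 100 mM Tris-HCl pH 7.6. Compound added from DMSO. NADH decrease monitored photometrically at room temperature for 30 min.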

The subject of data set [9] is Escherichia coli. Put plainly: Antimicrobial activity against Escherichia coli harboring deltaACRB mutant assessed as growth inhibition at 50 uM relative to control. The format is functional. The gist of the method: as §1
For data set [10], the system named is Escherichia coli. Put plainly: Antimicrobial activity against Escherichia coli D22 assessed as growth inhibition at 50 uM relative to control. Format: functional. The gist of the method:
as §2

Data set [11] has as its system Escherichia coli. Put plainly: Antimicrobial activity against Escherichia coli harboring delta tolC mutant assessed as growth inhibition at 100 uM relative to control. The format is functional. The gist of the method:
as §1

Data set [12] relates to Staphylococcus aureus. Put plainly: Antimicrobial activity against Staphylococcus aureus subsp. aureus str. Newman assessed as growth inhibition at 100 uM relative to control. Format: functional. The gist of the method: as §2
Data set [13] deals with Escherichia coli. In words: Antimicrobial activity against Escherichia coli D22 assessed as growth inhibition at 100 uM relative to control. Format: functional. The gist of the method: as §2
Data set [14] has as its system Escherichia coli. In words: Antimicrobial activity against Escherichia coli BL21 (DE3) assessed as growth inhibition at 100 uM relative to control. The format is functional. A digest of the protocol:
as §2

Data set [15] has as its system Escherichia coli. Put plainly: Antimicrobial activity against Escherichia coli K-12 mutant assessed as growth inhibition at 100 uM relative to control. Format: functional. A digest of the protocol:
as §1

Data set [16] relates to Escherichia coli. Put plainly: Antimicrobial activity against Escherichia coli harboring deltaACRB mutant assessed as growth inhibition at 100 uM relative to control. Format: functional. The gist of the method:
as §1

The test system of data set [17] is HepG2. Put plainly: Cytotoxicity against human HepG2 cells at 100 uM after 72 hrs by MTT assay. Format: functional.
The nature of data set [18]: Octanol/water partition co-efficient, log P of compound. The format is physicochemical. The gist of the method:
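Log P(o/w) calculated in silico, not measured.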

Data set [19] concerns Escherichia coli. In words: Antimicrobial activity against Escherichia coli K-12 mutant assessed as growth inhibition at 100 uM in presence of polymyxin B nonapeptide relative to control. The format is functional.
For data set [20], the system named is Escherichia coli. Put plainly: Antimicrobial activity against Escherichia coli BL21 (DE3) assessed as growth inhibition at 25 uM relative to control. Format: functional. A digest of the protocol:
as §2

The test system of data set [21] is Staphylococcus aureus. Put plainly: Antimicrobial activity against Staphylococcus aureus subsp. aureus str. Newman assessed as growth inhibition at 25 uM relative to control. Format: functional. The gist of the method: as §2
The subject of data set [22] is Escherichia coli. In words: Antimicrobial activity against Escherichia coli harboring delta tolC mutant assessed as growth inhibition at 25 uM relative to control. The format is functional. A digest of the protocol:
as §1

The test system of data set [23] is Escherichia coli. In words: Antimicrobial activity against Escherichia coli D22 assessed as growth inhibition at 25 uM relative to control. The format is functional. A digest of the protocol:
as §2

The test system of data set [24] is HepG2. Put plainly: Cytotoxicity against human HepG2 cells at 25 uM after 72 hrs by MTT assay. Format: functional.
In data set [25] the test system is Escherichia coli. Put plainly: Antimicrobial activity against Escherichia coli harboring deltaACRB mutant assessed as growth inhibition at 25 uM relative to control. The format is functional. A digest of the protocol:
as §1

As to `CCCn1c(C)cc(-c2csc(NC(=O)c3cccs3)n2)c1C`, the IC50 was determined as 35 µM in data set [1], 68 µM in [3], 6 µM in data set [6] and 56 µM in [8]. The inhibition at 50 µM was -3% in [2]; 33% in data set [4]; 19% in data set [5]; 7% in [7]; 7% in data set [9]; 4% in data set [10].
As for `CC(C)C[C@H](N[C@H](NC(=O)OC(C)(C)C)C(=O)Nc1csc(-c2ccccc2)n1)C(=O)O`, the inhibition at 100 µM in [11] stood at 3%.
For `Cc1cc(-c2csc(NC(=O)[C@@H](N)N[C@@H](CC(C)C)C(=O)O)n2)c(C)n1C`, the inhibition at 100 µM is 58% in data set [11] and 52% in [12].
With `CC(C)C[C@H](N[C@H](N)C(=O)Nc1csc(-c2ccccc2)n1)C(=O)O`, the inhibition at 100 µM in data set [11] came out at 32%; in [13], 18%; in data set [14], 30%; in data set [15], 18%; in data set [12] it was 11%; in data set [16], 11%.
In the case of `CCn1c(C)cc(-c2csc(NC(=O)[C@@H](N)NCC(=O)O)n2)c1C`, the inhibition at 100 µM stood at 55% in data set [11]; 20% in data set [13]; 16% in data set [14]; 23% in data set [17]; 13% in data set [15]; 65% in [16]. For the same compound, the logP in data set [18] was 1.4. The inhibition at 50 µM in data set [7] turned out to be 14%.
With `Cc1cc(-c2csc(NC(=O)[C@@H](N)N[C@H](C(=O)O)C(C)C)n2)c(C)n1C`, the inhibition at 100 µM in [11] was 42%.
With `Cc1cc(-c2csc(NC(=O)[C@@H](N)NCC(=O)O)n2)c(C)n1C`, the inhibition at 50 µM in data set [2] was 19%. The inhibition at 100 µM came out at 57% in data set [11]; 3% in data set [13]; 18% in [14]; 13% in [15]; 6% in [12]; 8% in [16]. The compound also yielded a logP in data set [18] of 0.9.
On to `Cc1cc(-c2csc(NC(=O)[C@@H](NC(=O)OC(C)(C)C)N[C@@H](Cc3ccc(O)cc3)C(=O)O)n2)c(C)n1C`, for which the inhibition at 50 µM in data set [4] was 13%.
Same read-out and setting: the result for `CCn1c(C)cc(-c2csc(NC(=O)[C@H](NCC(=O)O)NC(=O)OC(C)(C)C)n2)c1C` reads 41%.
With `CC(C)(C)OC(=O)N[C@@H](NCC(=O)O)C(=O)Nc1csc(-c2ccccc2)n1`, the inhibition at 100 µM in data set [11] came to 34%.
Regarding `N[C@@H](NCC(=O)O)C(=O)Nc1csc(-c2ccccc2)n1`, the inhibition at 100 µM in [11] was determined as 10%; in data set [13], 15%; in data set [14] it was 19%; in data set [17], 17%; in [15], 22%; in data set [12], 5%. Also, the inhibition at 100 µM in data set [16] worked out at 6%.
In the case of `Cc1cc(-c2csc(NC(=O)[C@@H](NC(=O)OC(C)(C)C)N[C@H](C(=O)O)C(C)C)n2)c(C)n1C`, in data set [4], the inhibition at 50 µM was found to be 14%.
Same read-out and setting: the result for `Cc1cc(-c2csc(NC(=O)[C@@H](NC(=O)OC(C)(C)C)N[C@@H](CC(C)C)C(=O)O)n2)c(C)n1C` reads 8%.
Take `Nc1nc(=O)n(C2CCCS2)cc1C#CCNS(=O)(=O)C1CC1` (stereo unspecified): the values for the IC50 in data set [1], in [3] and in data set [8] were greater than 500 µM, 1 µM and greater than 500 µM, respectively. In data set [19], the inhibition at 100 µM is 6%.
With `CC(C)[C@H](N[C@H](NC(=O)OC(C)(C)C)C(=O)Nc1csc(-c2ccccc2)n1)C(=O)O`, the inhibition at 100 µM in data set [11] is 21%.
On the same count and under the same terms, the result for `Cc1cc(-c2csc(NC(=O)[C@@H](N)N[C@@H](Cc3ccc(O)cc3)C(=O)O)n2)c(C)n1C` reads 38%.
In the case of `CCCn1c(C)cc(-c2csc(NC(=O)c3ccco3)n2)c1C`, the IC50 in [1] came out at 57 µM; in [3], 91 µM; in data set [6] it was 5 µM; in data set [8], 65 µM. Moreover, the inhibition at 25 µM in data set [20] came out at 3%; in data set [21], 6%; in [22] it was 30%; in data set [23], 9%; in data set [24], 19%; in data set [25], 5%.
Regarding `Cc1cc(-c2csc(NC(=O)[C@H](NCC(=O)O)NC(=O)OC(C)(C)C)n2)c(C)n1C`, in data set [11], the inhibition at 100 µM came to 46%.
Take `CC(C)[C@H](N[C@H](N)C(=O)Nc1csc(-c2ccccc2)n1)C(=O)O`: the inhibition at 100 µM in data set [11] was 17%; in [13], 14%; in data set [14] it was 16%; in [15], 13%; in data set [12] it was 5%; in data set [16] it was 2%.
